Experiments:
Assay type in all cases: functional
[1] = system: RXF 631; experiment: Tested in vitro for cytotoxicity in RXF-631 cell line of Renal cancer; details: Homo sapiens, read-out: Log TGI (converted)
Procedure, shortened: (§1)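 Compounds dissolved in DMSO, then diluted 500-fold into aqueous medium. The resulting aqueous solutions or suspensions were added to the cultured human tumour cell lines, and the cells were exposed for 48 h. Growth was read colorimetrically in one of two ways: a metabolic assay in which viable cells reduce a tetrazolium salt to a formazan dye, or a protein stain for total cellular protein.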

[2] = system: SF-268; experiment: Tested in vitro for cytotoxicity in SF-268 cell line of CNS cancer; details: Homo sapiens, read-out: Log TGI (converted); procedure, shortened: as §1
[3] = system: RPMI-8226; experiment: Tested in vitro for cytotoxicity in RPMI-8226 cell line of Leukemia; details: Homo sapiens, read-out: Log TGI (converted); procedure, shortened: as §1
[4] = system: M14; experiment: Tested in vitro for cytotoxicity in M14 cell line of Melanoma; details: Homo sapiens, read-out: Log TGI (converted); procedure, shortened: as §1
[5] = system: EKVX; experiment: Tested in vitro for cytotoxicity in EKVX cell line of Non-Small Cell Lung Cancer; details: Homo sapiens, read-out: Log TGI (converted)
Procedure, shortened: (§2)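 Compound DMSO solutions diluted 500-fold into aqueous medium; the resulting solutions or suspensions were added to cultured human tumor cells for 48 h. Growth was read colorimetrically, either by tetrazolium reduction to formazan by viable cells or by a protein stain for total cellular protein.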

[6] = system: A498; experiment: Tested in vitro for cytotoxicity in A498 cell line of Renal cancer; details: Homo sapiens, read-out: Log TGI (converted); procedure, shortened: as §1
[7] = system: IGROV-1; experiment: Tested in vitro for cytotoxicity in IGROV1 cell lines; details: Homo sapiens; procedure, shortened: as §1
[8] = system: K562; experiment: Tested in vitro for cytotoxicity in K-562 cell line of Leukemia; details: Homo sapiens, read-out: Log TGI (converted); procedure, shortened: as §1
[9] = system: HT-29; experiment: Tested in vitro for cytotoxicity in HT-29 cell line of Colon Cancer; details: Homo sapiens, read-out: Log TGI (converted); procedure, shortened: as §1
[10] = system: CCRF-CEM; experiment: Tested in vitro for cytotoxicity in CCRF-CEM cell lines; details: Homo sapiens; procedure, shortened: as §1
[11] = system: DMS-273; experiment: Tested in vitro for cytotoxicity in DMS273 cell line of Small Cell Lung Cancer; details: Homo sapiens, read-out: Log TGI (converted); procedure, shortened: as §1
[12] = system: CCRF-CEM; experiment: Tested in vitro for cytotoxicity in CCRF-CEM cell line of Leukemia; details: Homo sapiens, read-out: Log TGI (converted); procedure, shortened: as §1
[13] = system: SK-OV-3; experiment: Tested in vitro for cytotoxicity in SK-OV-3 cell line of Ovarian Cancer; details: Homo sapiens, read-out: Log TGI (converted)
Procedure, shortened: (§3)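 Compounds dissolved in DMSO and diluted 500-fold into aqueous medium; aliquots of the resulting solutions or suspensions added to cultured human tumor cells for 48 h. Growth read colorimetrically, either by tetrazolium reduction to formazan by viable cells or by protein staining of total cellular protein.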

[14] = system: SK-MEL-2; experiment: Tested in vitro for cytotoxicity in SK-MEL-2 cell line of Melanoma; details: Homo sapiens, read-out: Log TGI (converted); procedure, shortened: as §1
[15] = system: HOP-92; experiment: Tested in vitro for cytotoxicity in HOP-92 cell line of Non-Small Cell Lung Cancer; details: Homo sapiens, read-out: Log TGI (converted); procedure, shortened: as §1
[16] = system: SK-MEL-28; experiment: Tested in vitro for cytotoxicity in SK-MEL-28 cell line of Melanoma; details: Homo sapiens, read-out: Log TGI (converted); procedure, shortened: as §1
[17] = system: TK-10; experiment: Tested in vitro for cytotoxicity in TK-10 cell line of Renal cancer; details: Homo sapiens, read-out: Log TGI (converted); procedure, shortened: as §3
[18] = system: CAKI-1; experiment: Tested in vitro for cytotoxicity in CAKI-1 cell line of Renal cancer; details: Homo sapiens, read-out: Log TGI (converted); procedure, shortened: as §1
[19] = system: HL-60; experiment: Tested in vitro for cytotoxicity in HL-60(TB) cell line of Leukemia; details: Homo sapiens, read-out: Log TGI (converted)
Procedure, shortened: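 Compounds were dissolved in DMSO and diluted 500-fold in aqueous medium. Aliquots of the resulting solution or suspension were added to the cultured cells for 48 h. Growth was read colorimetrically, either by tetrazolium reduction to formazan in viable cells or by a total-protein stain.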

[20] = system: SNB-78; experiment: Tested in vitro for cytotoxicity in SNB-78 cell line of CNS Cancer; details: Homo sapiens, read-out: Log TGI (converted); procedure, shortened: as §3
[21] = system: LOX IMVI; experiment: Tested in vitro for cytotoxicity in LOX IMVI cell line of Melanoma; details: Homo sapiens, read-out: Log TGI (converted); procedure, shortened: as §1
[22] = system: NCI-H23; experiment: Tested in vitro for cytotoxicity in NCI-H23 cell line of Non-Small Cell Lung Cancer; details: Homo sapiens, read-out: Log TGI (converted); procedure, shortened: as §1
[23] = system: OVCAR-3; experiment: Tested in vitro for cytotoxicity in OVCAR-3 cell line of Ovarian Cancer; details: Homo sapiens, read-out: Log TGI (converted); procedure, shortened: as §2
[24] = system: MOLT-4; experiment: Tested in vitro for cytotoxicity in MOLT-4 cell line of Leukemia; details: Homo sapiens, read-out: Log TGI (converted); procedure, shortened: as §1
[25] = system: DLD-1; experiment: Tested in vitro for cytotoxicity in DLD-1 cell line of Colon Cancer; details: Homo sapiens, read-out: Log TGI (converted); procedure, shortened: as §1
[26] = system: HCT-116; experiment: Tested in vitro for cytotoxicity in HCT116 cell line of Colon Cancer; details: Homo sapiens, read-out: Log TGI (converted); procedure, shortened: as §1
[27] = system: UACC-62; experiment: Tested in vitro for cytotoxicity in UACC-62 cell line of Melanoma; details: Homo sapiens, read-out: Log TGI (converted); procedure, shortened: as §3
[28] = system: HOP-18; experiment: Tested in vitro for cytotoxicity in HOP-18 cell line of Non-Small Cell Lung Cancer; details: Homo sapiens, read-out: Log TGI (converted); procedure, shortened: as §1
[29] = system: A549; experiment: Tested in vitro for cytotoxicity in A549/ATCC cell line of Non-Small Cell Lung Cancer; details: Homo sapiens, read-out: Log TGI (converted); procedure, shortened: as §1
[30] = system: M19-MEL; experiment: Tested in vitro for cytotoxicity in M19-MEL cell line of Melanoma; details: Homo sapiens, read-out: Log TGI (converted); procedure, shortened: as §1
[31] = system: SF-295; experiment: Tested in vitro for cytotoxicity in SF-295 cell line of CNS Cancer; details: Homo sapiens, read-out: Log TGI (converted); procedure, shortened: as §1

COc1ccc2[nH]c3c(C)c4cc[n+](C)cc4c(C)c3c2c1
TGI [1]: > 100 µM | TGI [2]: 5.01 µM | TGI [3]: > 100 µM | TGI [4]: > 100 µM | TGI [5]: 25.1 µM | TGI [6]: > 100 µM | GI50 [7]: 3.62 µM | TGI [8]: > 100 µM | TGI [9]: > 100 µM | GI50 [10]: 4.22 µM | TGI [11]: 63.1 µM | TGI [12]: > 100 µM | TGI [13]: > 100 µM | TGI [14]: 63.1 µM | TGI [15]: 79.4 µM | TGI [16]: 50.1 µM | TGI [17]: > 100 µM | TGI [18]: > 100 µM | TGI [19]: > 100 µM | TGI [20]: 10 µM | TGI [21]: > 100 µM | TGI [22]: 10 µM | TGI [23]: 100 µM | TGI [24]: > 100 µM | TGI [25]: > 100 µM | TGI [26]: > 100 µM | TGI [27]: > 100 µM | TGI [28]: > 100 µM | TGI [29]: > 100 µM | TGI [30]: 25.1 µM | TGI [31]: 6.31 µM
